High-throughput results: PubChem BioAssay, Johns Hopkins Ion Channel Center
An excerpt weighted towards active compounds, which were near 3.1% of everything screened.
hERG rescue – compounds protecting human hERG from proarrhythmic drug block; 310,000 compounds, 0.51% hits; CHO-hERG, FluxOR thallium flux, dofetilide IC70 present; activation (rescue from dofetilide block), less the hit threshold, % at 10 µM; Q12809; AID 1511;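 active means activation above the mean of controls blocked by dofetilide plus 5 SD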;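 further: thallium influx through hERG after potassium depolarization seen as dye fluorescence rise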
KCNK9 inh – blocks the human KCNK9 two-pore domain potassium channel | Q9NPC2 | HEK293 KCNK9, FluxOR thallium flux fluorescence; active compounds read low | AID 488922 | 310,000 compounds, 1.2% hits | B-score at 10 µM;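 active means ratio B-score over 3 SD below the library mean, with starting fluorescence within 5 SD of its mean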;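 further: negative B-score means less thallium flux so channel inhibition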
KCNK3 block – human KCNK3 channel inhibition, primary screen; O14649; CHO-KCNK3 thallium flux, FluxOR fluorescence; active compounds read low; B-score at 10 µM; 340,000 compounds, 0.84% hits;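 active means B-score under library mean minus 4 SD, starting fluorescence ratio at most library mean plus 5 SD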;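 further: more negative B-score means stronger inhibition of thallium flux through KCNK3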
KCNQ1 act – potentiators or activators of human KCNQ1 potassium channel. P51787. CHO-K1 KCNQ1, thallium flux FluxOR fluorescence; active compounds read high. B-score at 10 µM. 310,000 compounds, 0.35% hits. AID 2648;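 active means fluorescence ratio B-score, a plate-corrected score, at least three library SD, with initial intensity B-score within 5 SD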
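Assay system: CHO-K1 cells stably expressing KCNQ1; Medium: assay buffer with matched DMSO; Also added: K+/Tl+ depolarizing stimulus; Dosing: single dose; Timing: dye 90 min, compound 20 min, room temperature; Measured by: kinetic FluxOR thallium fluorescence, 10-s 1-Hz baseline, 110-s post-stimulus read; Read-out: peak-minus-minimum fluorescence over initial fluorescence, negative-control normalized, B-scored.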
KCNQ1 inh – blocks the human KCNQ1 potassium channel | CHO-K1 KCNQ1, FluxOR thallium flux fluorescence; active compounds read high | P51787 | B-score at 10 µM | 310,000 compounds, 1.3% hits;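 active means compounds whose thallium flux B-score, printed positive for inhibition, exceeds three library SD while starting fluorescence stays within three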;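 further: channel opened by potassium depolarization with thallium stimulus after 20 min compound exposure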
KCNK9 block conf – human KCNK9 inhibitor confirmation. AID 492992. HEK293 KCNK9 cells, FluxOR thallium flux fluorescence. inhibition, % at 10 µM. 4,900 compounds, 43% hits. shares compounds with KCNK9 inh;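 active means thallium signal inhibited by more than 5 SD of the compound-free buffer control wells, on both duplicate plates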;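 further: 0% = assay buffer control wells without compound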
Kir21 sel – mouse Kir2.1 off-target activity of KCNK9 modulators | shares compounds with KCNK9 inh | Kir2.1 cells, FluxOR thallium flux fluorescence | inhibition, % at 10 µM | 4,900 compounds, 4% hits;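 active means thallium signal drop more than 5 SD beyond the mean of the no-compound control wells, seen in both duplicate plates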;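 further: signal is fluorescence rise after thallium addition divided by baseline fluorescence; plate controls were assay buffer only for no effect and full block by chlorpromazine control for full effect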
Target sequence (P35561 whole entry, looked up): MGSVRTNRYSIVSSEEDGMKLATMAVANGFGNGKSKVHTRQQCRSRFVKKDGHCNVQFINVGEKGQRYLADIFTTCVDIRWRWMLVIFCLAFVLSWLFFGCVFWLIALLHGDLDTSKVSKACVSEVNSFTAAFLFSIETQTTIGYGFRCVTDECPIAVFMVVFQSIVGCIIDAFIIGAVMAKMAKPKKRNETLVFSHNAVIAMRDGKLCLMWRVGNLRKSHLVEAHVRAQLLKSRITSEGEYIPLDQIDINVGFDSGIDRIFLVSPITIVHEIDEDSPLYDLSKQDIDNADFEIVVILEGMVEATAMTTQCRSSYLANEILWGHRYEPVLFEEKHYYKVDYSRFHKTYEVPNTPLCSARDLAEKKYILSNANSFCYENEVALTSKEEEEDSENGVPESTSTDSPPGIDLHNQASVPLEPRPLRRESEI
HEK293 Tl ctr – second check of KCNK9 modulator effects in non-induced HEK293 cells | shares compounds with KCNK9 inh | FluxOR thallium flux | inhibition, % at 10 µM | 4,900 compounds, 40% hits | AID 492997;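 active means thallium signal drop beyond 5 SD of the untreated control mean, on both duplicate plates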;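 further: plate controls were buffer only IC0 wells for no effect and SID17386958 at its maximal inhibitory level for full effect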
An asterisk follows results filed as active; i = inactive; . = no result given.

SMILES	hERG rescue	KCNK9 inh	KCNK3 block	KCNQ1 act	KCNQ1 inh	KCNK9 block conf	Kir21 sel	HEK293 Tl ctr
O=c1[nH]c2nc(Br)[nH]c(=O)c2[nH]1	.	.	i	.	.	.	.	.
O=C(CNC(c1ccccc1)c1ccccc1)Nc1cc([N+](=O)[O-])ccc1Cl	-10	-9.2*	i	i	i	69%*	i	41%*
CCOC(=O)N1CCc2c(sc3c2c(=O)n(Cc2ccccc2)c(=O)n3Cc2ccccc2F)C1	-10	i	i	i	i	i	i	i
CCN(CC)S(=O)(=O)c1ccc(N2CCOCC2)c(NC(=O)C23CC4CC(CC(Cl)(C4)C2)C3)c1	-10	i	i	i	i	i	i	i
COc1cccc(OC)c1C(=O)Nc1cccc(NC(=O)c2cccs2)c1	-10	-11*	i	i	i	50%*	i	28%*
CC(C)(C)c1ccc(OCC(=O)N(Cc2cccs2)C2CCS(=O)(=O)C2)cc1 (centres undefined)	-10	i	i	i	i	.	.	.
c1ccc(COC2CCCN(Cc3nc(Cc4ccccc4)no3)C2)cc1 (centres undefined)	-9	i	i	i	i	i	i	i
CCOC(=O)c1c(NC(=O)c2nn(CC)cc2Br)c(C#N)nn1-c1ccccc1	-9	-9.3*	i	i	i	30%*	i	33%*
COC(=O)C(Cc1ccc(O)cc1)NC(=O)C(C)NC(=O)c1ccc(C(C)(C)C)cc1 (centres undefined)	-8	i	i	i	i	.	.	.
N#C/C(=C\c1ccc(OCCN2CCOCC2)cc1)C(=O)Nc1ccc(S(N)(=O)=O)cc1	-10	i	i	i	i	.	.	.
O=C(Nc1ccc2c(c1)OCO2)c1ccc(Cl)cc1Cl	-4	i	i	i	i	.	.	.
Oc1ccc(/C=N/Nc2ccc(Cl)nn2)c(O)c1O	-9	i	i	i	i	.	.	.
Cc1oc(=O)c(NC(=O)c2cccc(Cl)c2)cc1C(=O)c1ccccc1	-11	i	i	i	i	i	i	i
COCCn1c(SCc2nnc(-c3ccccc3)o2)nc2sc3c(c2c1=O)CCC3	-23	-11*	i	i	i	37%*	i	32%*
CC(OC(=O)CCc1nc2ccccc2c(=O)[nH]1)C(=O)Nc1cccc(C(F)(F)F)c1 (centres undefined)	.	.	i	.	.	.	.	.
CCN(C(=O)CSc1ncccc1C(=O)Oc1cccc([N+](=O)[O-])c1)c1cccc(C)c1	-8	-19*	i	i	i	52%*	i	28%*
CC(=O)Nc1ccc2nc(-c3ccco3)[nH]c2c1	-3	i	i	i	i	.	.	.
O=C(OCc1ccccc1)N(CCCCN(CCCNCc1ccccc1)C(=O)OCc1ccccc1)CCCNCc1ccccc1	.	.	i	.	.	.	.	.
Cc1ccc(C)c(OCc2cc(C(=O)N3CC[C@@H]4CCCC[C@H]4C3)no2)c1	-13	i	i	i	i	i	i	24%*
COc1cc(OC)cc(C(=O)N[C@H](C(=O)NCc2ccc(F)cc2)C(C)C)c1	-12	i	i	i	i	.	.	.
Cc1cccc(NC(=S)N(C)C)c1C	-6	i	i	i	i	.	.	.
CCC(CC)Nc1ccc(C(CC(N)=O)NC(=O)Cc2cccc3ccccc23)cc1[N+](=O)[O-] (centres undefined)	-9	i	i	i	i	.	.	.
Cc1ccc([N+](=O)[O-])cc1NC(=O)CN(C(=O)c1ccccc1Cl)C1CCCCC1	-6	-9.6*	i	i	i	50%*	i	i
Cc1cc2cc(CN(Cc3cccs3)C(c3nnnn3C(C)(C)C)C(C)C)c3nnnn3c2cc1C (centres undefined)	-9	-9.8*	i	i	i	59%*	i	49%*
O=C(Nc1ccc(Cl)c(C(=O)N2CCOCC2)c1)c1ccccc1	-10	i	i	i	i	.	.	.
SMILES	hERG rescue	KCNK9 inh	KCNK3 block	KCNQ1 act	KCNQ1 inh	KCNK9 block conf	Kir21 sel	HEK293 Tl ctr
COc1ccc(-c2csc(NC(=O)C3COc4ccccc4O3)n2)cc1OC (centres undefined)	-16	-16*	-10*	i	i	64%*	i	i
O=C(COc1ccccc1)NC(=S)N1CCc2ccccc21	4.9*	i	i	10*	i	.	.	.
O=C(Cc1ccccc1)c1c[nH]c(C(=O)NCCCN2CCOCC2)c1	-15	i	i	i	i	.	.	.
O=C(CC1CCCC1)N1CCCC(Nc2cccc(F)c2)C1 (centres undefined)	-13	i	i	i	i	.	.	.
O=C(NCCCc1ccccc1)c1cc(COc2ccc(F)cc2Cl)on1	-8	i	i	i	6*	i	i	i
Cc1ccc(-c2csc(=Nc3cccnc3)n2CCCN2CCCC2=O)cc1C	-9	i	i	i	i	.	.	.
N#CC1(NC(=O)CSc2nc3ccccc3o2)CCCCC1	.	.	i	.	.	.	.	.
CC(C)(O)c1[nH]c2ccc(C#N)cc2c1C(C)(C)O	-5	i	.	i	i	.	.	.
CC(=O)c1ccc(S(=O)(=O)Oc2ccc(-c3ccc(C(=O)O)cc3)cc2)cc1	-3	i	i	i	i	.	.	.
N#Cc1c(-c2ccccc2)nc(SCC(=O)N2c3ccccc3Sc3ccccc32)[nH]c1=O	-38	i	i	i	i	i	i	25%*
CSc1c(CC(=O)Nc2ccccc2)n(C)c2ccccc12	-6	i	i	i	i	.	.	.
CCOC(=O)n1c(=O)n(Cc2ccc(Cl)cc2Cl)c2ccccc21	-8	-17*	i	i	i	76%*	i	i
O/N=C/c1cc(Br)ccc1OCc1cccc(F)c1	-8	-8.9*	i	i	i	46%*	i	34%*
Cc1ncc(CO)c(/C=N/NC(=O)c2ccc(O)cc2)c1O	-7	i	i	i	i	.	.	.
CC1(C)CC(C(CC(=O)O)c2ccccc2)CCO1 (centres undefined)	-4	i	i	i	i	.	.	.
CCc1cc(=O)oc2c(CNCc3ccc(OC)cc3OC)c(O)c(Cl)cc12	-7	i	i	i	i	.	.	.
